Diaph inh CS = diaphorase inhibition or chemical oxidation counter-screen; AID 1217; inhibition, % at 20 µM; diaphorase resazurin-to-resorufin fluorescence, NADH, 16 min; bacterial (C. kluyveri) enzyme, not human; 190,000 tested, 0.69% active;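 active means primary screen inhibition at 20 µM above a set limit, cut at about 50% in these data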
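material = Clostridium kluyveri diaphorase enzyme | amount = 0.14 U/mL diaphorase, enzyme working solution | schedule = incubation 16 min, room temperature | detection = fluorescence of resorufin formed from resazurin, Ex 544/Em 590 nm | benchmarks = positive control minus NADH, DMSO neutral control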
Diaphorase act = activates diaphorase or chemically reduces, flagging diaphorase assay artifacts; 190,000 tested, 0.005% active; Diaphorase/resazurin coupled assay, resorufin fluorescence, 16 min; stronger effect = higher value; 1 = vehicle wells, 0 = NADH-free wells; activation factor at 20 µM;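 active means diaphorase activity raised at least twofold by the compound at 20 µM; inactive means activation factor below 2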
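Material: bacterial diaphorase enzyme (C. kluyveri); amount: enzyme 0.07 U/mL final; reagent: NADH substrate 0.114 mM plus resazurin dye 0.1 mM, final; doses: single compound dose of 20 µM, 1% DMSO final; timing: 16 min enzyme reaction, ambient temperature; measured by: fluorescence of resorufin, 544 nm excitation, 590 nm emission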
PMI act = phosphomannose isomerase (human) activation; P34949; purified human PMI, coupled resazurin fluorescence, 20 min; stronger effect = higher value; 1 = vehicle control, 0 substrate-free wells; activation factor at 20 µM; 190,000 tested, 0.005% active; AID 1214;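 active means activation factor of 2 or more at 20 µM, relative to plate controls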
Target sequence (P34949 whole entry, looked up): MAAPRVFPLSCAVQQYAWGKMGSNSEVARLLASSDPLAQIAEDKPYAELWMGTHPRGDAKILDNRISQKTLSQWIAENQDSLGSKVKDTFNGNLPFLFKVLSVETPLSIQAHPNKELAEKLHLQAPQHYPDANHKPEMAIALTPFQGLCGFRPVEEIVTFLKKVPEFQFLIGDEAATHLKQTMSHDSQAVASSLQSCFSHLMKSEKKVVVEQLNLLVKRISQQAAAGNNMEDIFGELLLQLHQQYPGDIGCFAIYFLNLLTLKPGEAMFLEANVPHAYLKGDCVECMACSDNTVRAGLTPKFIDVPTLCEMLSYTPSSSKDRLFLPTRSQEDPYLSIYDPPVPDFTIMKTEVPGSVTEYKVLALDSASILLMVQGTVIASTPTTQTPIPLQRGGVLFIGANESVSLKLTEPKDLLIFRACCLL
FLuc inhib CS = Photinus pyralis luciferase inhibition counter-screen | inhibition, % at 10 µM | AID 1006 | 200,000 tested, 1.5% active | P08659 | ATPLite firefly luciferase biochemical luminescence, 10 min;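 active means inhibition above about 50% when tested at 10 µM, limit read from the data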
FLuc act counter = affects firefly luciferase, flagging false hits in luciferase stimulation screens | ATPlite luciferase biochemical, luminescence, 10 min; 0 = ATP-free wells, 1 = DMSO control | activation factor at 10 µM | 200,000 tested, under 10 active | AID 1027;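 active means luciferase activation factor, scaled between plate controls, of at least 2 with compound at 10 µM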
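assay system = Luciferase/luciferin detection reagent, cell-free biochemical luciferase assay | also added = ATP substrate | times = 10 min post-reagent at room temperature | measured by = luminescence from luciferase reaction | measure = luciferase activation, seen as luminescence increase over controls | benchmarks = low control with PBS replacing ATP, high control enzyme plus ATP without compound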
PMI act satM6P = PMI (human) activation, high substrate. P34949. coupled PMI enzyme assay, resazurin fluorescence, 20 min; stronger effect = higher value; 1 = untreated enzyme, 0 = substrate-free blank. activation factor at 20 µM. 190,000 tested, 0.34% active;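 active means activation factor of 2 or more at 20 µM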
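Test system: Human PMI in coupled enzyme assay | Input: 15 ng/mL PMI | Medium: HEPES-buffered pH 7.4 with magnesium and detergent | Compound: One concentration, 20 µM, in 1% DMSO | Incubation: Enzyme reaction with compound 20 min at room temperature | Detection: Diaphorase-driven resazurin-to-resorufin fluorescence, excitation 544, emission 590 nm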
Hits are given with their value; . = inactive. This is a sample that favours compounds with a hit; in the whole collection about 2.5% have one here.

SMILES | Diaph inh CS | Diaphorase act | PMI act | FLuc inhib CS | FLuc act counter | PMI act satM6P
O=C(CCNc1n[nH]c(=O)[nH]c1=O)N/N=C\c1cccc(OCc2ccccc2)c1 | . | . | . | . | . | .
COc1cccc(-c2cc(C(=O)N3CCCCCC3)no2)c1 | . | . | . | 62 | . | .
COc1cc(NC(C)=O)c2ncccc2c1[N+](=O)[O-] | 61 | . | . | . | . | .
CCOC(=O)C(NC(C)=O)(Nc1ccc(S(=O)(=O)Nc2cc(C)nc(C)n2)cc1)C(F)(F)F (configuration not stated) | . | . | . | . | . | .
Nc1c(C(=O)NC2CCCC2)c2nc3ccccc3nc2n1/N=C/c1ccco1 | . | . | . | . | . | .
C/C(=N\NC(=O)c1csc(C)c1C)c1ccco1 | . | . | . | 78.9 | . | .
Cc1cccc2nc(=S)n(C(=O)c3ccco3)n12 | . | . | . | 85 | . | .
O=C(O)/C=C/C(=O)Nc1ccc(-c2ccccc2)cc1 | . | . | . | 52.7 | . | .
CCN(CC)CC(O)CN1C(=O)NC(C)(C)C1=O (configuration not stated) | . | . | . | . | . | .
COc1cc2c(cc1OC)C(C(=O)O)C(c1ccc(C)o1)N(C)C2=O (configuration not stated) | . | . | . | . | . | .
CC1CCCCC1NC(=O)COC(=O)c1c2c(nc3ccccc13)/C(=C/c1ccco1)CC2 (configuration not stated) | . | . | . | . | . | 2
C(=N\Nc1ccccc1)/c1ccc(N2CCOCC2)cc1 | . | . | . | . | . | 2.2
CCOC(=O)c1ccc2nc(NC(=O)c3ccco3)sc2c1 | . | . | . | 51 | . | .
CC(C)(C)C(=O)COC(=O)c1cccc(NC(=O)c2ccco2)c1 | . | . | . | . | . | .
Cc1ccc(C(=O)Oc2cc(-c3ccccc3)no2)cc1 | . | . | . | . | . | .
O=C1c2cccc3cccc(c23)C(=O)N1OS(=O)(=O)c1ccccc1 | . | . | . | 59 | . | .
Cc1nn(C)c(C(=O)NNC(=S)NCC(C)C)c1Cl | . | . | . | . | . | .
Cc1ccc(-c2cc(C(=O)N3CCCc4ccccc43)no2)cc1 | . | . | . | 58 | . | .
Cn1c(-c2ccc[nH]c2=O)nc2cc(Cl)ccc21 | . | . | . | . | . | .
CCOC(=O)C(NCc1ccccc1)(NC(=O)c1ccccc1)C(F)(F)F (configuration not stated) | . | . | . | . | . | .
O=C(Oc1coc(CSc2nnc(NC(=O)c3cccs3)s2)cc1=O)c1ccccc1 | . | . | . | . | . | .
NC(=O)c1ccccc1N/C=C/C(=O)c1ccc(Cl)cc1 | . | . | . | 94 | . | .
O=C(C1CCCN(S(=O)(=O)c2ccccc2[N+](=O)[O-])C1)N1CCCC1 (configuration not stated) | . | . | . | . | . | .
O=C(N/C=N/O)C1=NOC(CNc2ncc(C(F)(F)F)cc2Cl)C1 (configuration not stated) | . | . | . | . | . | .
Cc1ccc(N2C(=O)CC(Sc3nc4ccccc4o3)C2=O)cc1Cl (configuration not stated) | . | . | . | . | . | .
SMILES | Diaph inh CS | Diaphorase act | PMI act | FLuc inhib CS | FLuc act counter | PMI act satM6P
O=C(O)CCC(=O)c1ccc2c(c1)OCCO2 | . | . | . | . | . | .
S=c1[nH]ncn2c1cc1oc3ccccc3c12 | 51 | . | . | . | . | .
CN(C)c1ccc(-c2nc3ccccn3c2/N=C/c2ccc(Br)cc2)cc1 | . | . | . | 94 | . | .
COCCNC(=O)CSc1nnc(-c2ccccc2F)n1Cc1ccccc1 | . | . | . | . | . | .
COCCn1c(SC(C)C(=O)Nc2ccc(Cl)cn2)nnc1-c1ccncc1 (configuration not stated) | . | . | . | . | . | .
CCCOc1ccc(CSc2nc3ccccc3[nH]2)cc1 | . | . | . | 63.8 | . | .
Cc1ccc(NC(=O)c2ccc(CSc3nnnn3C)cc2)cc1 | . | . | . | 56.6 | . | .
COc1ccc(Cn2c(/C=C/c3ccccc3)nc3ccccc32)cc1 | . | . | . | 50.2 | . | .
Cc1[nH]nc2c1C(C(C)c1ccccc1)C(C#N)=C(N)O2 (configuration not stated) | . | . | . | . | . | .
Cc1[nH]n(-c2ccccc2)c(=O)c1N=Nc1ccccc1 | . | . | . | . | . | .
Fc1ccc(CSc2nc3ccccc3[nH]2)cc1 | . | . | . | . | . | .
CC(C)=CC(=O)Nc1ccc2c(c1)OCO2 | . | . | . | 51 | . | .
COc1ccc(C(=O)N/N=C/c2cc3ccccc3[nH]c2=S)cc1 | 54.8 | . | . | . | . | 2
Cc1ccc(C(=O)O)cc1-c1ccc(/C=C2\SC(=O)N(CC(=O)Nc3ccccc3)C2=O)o1 | 57 | . | . | . | . | .
COc1ccc2c(c1OC)C(=O)N1c3ccccc3C(=O)N(c3ccccc3F)C21 (configuration not stated) | . | . | . | . | . | .
CCOC(=O)c1c2c3c(c(Cl)ccc3[nH]c1=O)C(=O)c1ccccc1-2 | . | . | . | . | . | 2
COc1ccc2c(c1OC)C(=O)N1c3ccccc3COC21 (configuration not stated) | . | . | . | 72.0 | . | .
O=C(c1ccc(CSc2nc3ccncc3[nH]2)cc1)N1CCCCC1 | . | . | . | 68 | . | .
CC1=C(C(=O)NCc2ccccn2)C2(CCC(C)CC2)OC1=O (configuration not stated) | . | . | . | . | . | .
CCN(C(=O)COC(=O)c1cc(-c2ccc3cc(OC)ccc3c2)nc2ccccc12)C1CCS(=O)(=O)C1 (configuration not stated) | . | . | . | 76 | . | .
CN(C)S(=O)(=O)c1ccc(N2CCCC2)c(C(=O)NCC2CCCCC2)c1 | . | . | . | . | . | .
Cc1ccc(-c2csc3nc[nH]c(=S)c23)cc1 | 70 | . | . | . | . | .
CSc1ccccc1-c1nnc(-c2ccccc2)o1 | . | . | . | 64 | . | .
CCOC(=O)/C=C(/C)N1N=C(c2ccc(OC)cc2)CC1c1cccc([N+](=O)[O-])c1 (configuration not stated) | . | . | . | . | . | 2.3
CCOc1ccc(OCC)c(NC(=O)CCn2c(=O)oc3ccccc32)c1 | . | . | . | . | . | .
O=C(N/N=C/c1sc2ccccc2c1O)c1ccccc1 | . | . | . | 57 | . | .
O=C1c2ccccc2NC(c2cn[nH]c2-c2ccc(Cl)cc2)N1O (configuration not stated) | . | . | . | . | . | 2.2
